Test results published in paper PMC3946992 (Journal of molecular biology, 2013).
Substitutions are numbered along the chain they refer to.

How the values were obtained:
Assay in all cases: isothermal titration calorimetry
Format in all cases: binding
p48 [1] = biological target: T1, p48 (Homo sapiens, UniProt P49642)
T1 sequence (P49642 1-420): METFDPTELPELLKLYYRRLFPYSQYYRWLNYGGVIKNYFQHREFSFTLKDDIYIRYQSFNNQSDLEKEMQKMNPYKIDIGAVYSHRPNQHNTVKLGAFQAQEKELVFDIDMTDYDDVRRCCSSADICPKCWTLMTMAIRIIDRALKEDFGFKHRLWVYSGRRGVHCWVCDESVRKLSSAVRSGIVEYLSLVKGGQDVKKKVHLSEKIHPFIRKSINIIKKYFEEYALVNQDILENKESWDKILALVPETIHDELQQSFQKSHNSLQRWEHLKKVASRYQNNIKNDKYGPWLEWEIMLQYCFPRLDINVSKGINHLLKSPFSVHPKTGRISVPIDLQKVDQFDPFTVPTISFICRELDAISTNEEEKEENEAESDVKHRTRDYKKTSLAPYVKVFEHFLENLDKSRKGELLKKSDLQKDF
Outline: (§1)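 Recombinant human p48 (full length, site-directed point mutants, or residues 1–408 lacking 360–379) is His-tagged in E. coli BL21(DE3), tag-cleaved with H3C protease, then purified by nickel, heparin and S200 chromatography. Protein at 20–30 μM is put in 20 mM HEPES pH 7.2, 100 mM NaCl with 3-fold molar excess MnCl2 and titrated with 400 μM UTP (1 initial plus 28 injections). Kd comes from a single-site nonlinear least-squares fit, ± standard deviation.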

p48 [2] = biological target: T2, p48 (Homo sapiens, UniProt P49642, D306N)
T2 sequence (P49642 1-420 D306N): T1 sequence (P49642 1-420) with D306N
Outline: as §1

p48/p58 = biological target: T3, p48/p58 (Homo sapiens, UniProt P49642)
T3 sequence (P49642 1-420): T1 sequence (P49642 1-420)
T3 sequence (P49643 1-509 partner): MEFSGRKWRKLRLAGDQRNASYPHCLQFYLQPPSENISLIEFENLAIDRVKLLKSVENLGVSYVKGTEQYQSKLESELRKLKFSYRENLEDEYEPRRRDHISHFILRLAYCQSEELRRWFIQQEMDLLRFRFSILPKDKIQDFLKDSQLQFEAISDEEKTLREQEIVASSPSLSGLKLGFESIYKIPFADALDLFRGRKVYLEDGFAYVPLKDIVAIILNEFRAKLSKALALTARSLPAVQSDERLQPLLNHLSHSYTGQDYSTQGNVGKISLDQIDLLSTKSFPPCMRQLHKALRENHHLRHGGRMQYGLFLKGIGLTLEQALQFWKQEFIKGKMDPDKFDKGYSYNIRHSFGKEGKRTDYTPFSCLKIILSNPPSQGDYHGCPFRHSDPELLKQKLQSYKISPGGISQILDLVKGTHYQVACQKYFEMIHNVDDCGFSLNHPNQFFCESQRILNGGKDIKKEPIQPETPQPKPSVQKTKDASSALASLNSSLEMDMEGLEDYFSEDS
Outline: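 Recombinant human p48/p58 primase heterodimer is exchanged into 20 mM HEPES pH 7.2, 100 mM NaCl. Protein at 20–30 μM, pre-mixed with 3-fold molar excess MnCl2, is titrated by ITC with 400 μM nucleotide (UTP) in an initial injection plus 28 further injections. Kd comes from fitting a single-site binding model by nonlinear least squares, ± standard deviation.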

p48 [3] = biological target: T4, p48 (Homo sapiens, UniProt P49642, K318A)
T4 sequence (P49642 1-420 K318A): T1 sequence (P49642 1-420) with K318A
Outline: as §1

p48 [4] = biological target: T5, p48 (Homo sapiens, UniProt P49642, D111N)
T5 sequence (P49642 1-420 D111N): T1 sequence (P49642 1-420) with D111N
Outline: as §1

p48ΔL = biological target: T6, p48ΔL (Homo sapiens, UniProt P49642, DEL360-379)
T6 sequence (P49642 with tags, fused parts or gaps DEL360-379): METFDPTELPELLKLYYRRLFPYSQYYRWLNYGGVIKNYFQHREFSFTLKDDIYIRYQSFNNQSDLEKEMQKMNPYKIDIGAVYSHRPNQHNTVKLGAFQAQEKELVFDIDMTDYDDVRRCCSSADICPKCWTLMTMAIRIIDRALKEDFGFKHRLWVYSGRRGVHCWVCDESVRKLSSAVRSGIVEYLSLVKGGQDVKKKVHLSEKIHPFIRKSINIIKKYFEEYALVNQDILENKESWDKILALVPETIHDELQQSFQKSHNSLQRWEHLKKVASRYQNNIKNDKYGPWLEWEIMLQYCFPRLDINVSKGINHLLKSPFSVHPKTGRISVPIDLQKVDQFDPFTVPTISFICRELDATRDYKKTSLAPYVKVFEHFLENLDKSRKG
Outline: as §1

p48 [5] = biological target: T7, p48 (Homo sapiens, UniProt P49642, D109N)
T7 sequence (P49642 1-420 D109N): T1 sequence (P49642 1-420) with D109N
Outline: as §1

p48 [6] = biological target: T8, p48 (Homo sapiens, UniProt P49642, H315A)
T8 sequence (P49642 1-420 H315A): T1 sequence (P49642 1-420) with H315A
Outline: as §1

A Kd (p48 [1]) of 15 µM was found for `Nc1ccn([C@@H]2O[C@H](COP(=O)(O)OP(=O)(O)OP(=O)(O)O)[C@@H](O)[C@H]2O)c(=O)n1` [CTP] in this work.
A Kd (p48 [1]) of 13 µM was found for `Nc1ncnc2c1ncn2[C@@H]1O[C@H](COP(=O)(O)OP(=O)(O)OP(=O)(O)O)[C@@H](O)[C@H]1O` [ATP] in this work.
A Kd (p48 [1]) of 13 µM was found for `Nc1nc2c(ncn2[C@@H]2O[C@H](COP(=O)(O)OP(=O)(O)OP(=O)(O)O)[C@@H](O)[C@H]2O)c(=O)[nH]1` [GTP] in this work.
A Kd (p48 [2]) of 48 µM, a Kd (p48/p58) of 20 µM and a Kd (p48 [3]) of 49 µM were found for `O=c1ccn([C@@H]2O[C@H](COP(=O)(O)OP(=O)(O)OP(=O)(O)O)[C@@H](O)[C@H]2O)c(=O)[nH]1` [UTP] in this work. The Kd (p48 [4]) was 54 µM, the Kd (p48 [1]) was 11 µM and the Kd (p48ΔL) was 12.5 ± 0.72 µM. For the same compound, the Kd (p48 [5]) was 74 µM and the Kd (p48 [6]) was 22 µM.
